From ChEMBL document CHEMBL1152494, “Synthesis of some new 1,3,4-thiadiazol-2-ylmethyl-1,2,4-triazole derivatives and investigation of their antimicrobial activities” (2009)
Activity calls are given as the source filed them. The rule behind the calls is not given here.

Experiments:
Format in all cases: functional
[1] = system: Escherichia coli; assay: Antimicrobial activity against Escherichia […] after 18 hrs by agar-well diffusion assay
Outline: (§1)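 Organisms suspended in Mueller Hinton broth, diluted to about 10⁶ cfu/mL, and flood-inoculated onto Mueller Hinton agar, then dried. Samples dissolved in DMSO were added to 5 mm wells cut in the agar. Plates were incubated 18 h at 35 °C, and inhibition zones were measured. Ampicillin was the standard drug, with a DMSO solvent control.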

[2] = system: Pseudomonas aeruginosa; assay: Antimicrobial activity against Pseudomonas aeruginosa ATCC 27853 after 18 hrs by agar-well diffusion assay; outline: as §1
[3] = system: Candida albicans; assay: Antimicrobial activity against Candida albicans ATCC 60193 after 18 hrs by agar-well diffusion assay
Outline: (§2)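 Yeast suspended in Mueller Hinton broth at about 10⁶ cfu/mL and flood-inoculated onto Sabouraud dextrose agar, then dried. Samples dissolved in DMSO were placed in 5 mm wells bored in the agar. After 18 h at 35 °C, the zone of inhibition was measured. Fluconazole was the standard drug, with a DMSO solvent control.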

[4] = system: Enterococcus faecalis; assay: Antimicrobial activity against Enterococcus faecalis ATCC 29212 after 18 hrs by agar-well diffusion assay; outline: as §1
[5] = system: Staphylococcus aureus; assay: Antimicrobial activity against Staphylococcus aureus ATCC […] after 18 hrs by agar-well diffusion assay; outline: as §1
[6] = system: Candida tropicalis; assay: Antimicrobial activity against Candida tropicalis ATCC 13803 after 18 hrs by agar-well diffusion assay; outline: as §2
[7] = system: Yersinia pseudotuberculosis; assay: Antimicrobial activity against Yersinia pseudotuberculosis ATCC 911 after 18 hrs by agar-well diffusion assay
Outline: (§3)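 Bacteria were suspended in Mueller Hinton broth at about 10⁶ cfu/mL and flood-inoculated onto Mueller Hinton agar, then dried. Samples in DMSO went into 5-mm cork-bored wells. Plates were incubated 18 h at 35 °C and the zone of inhibition was read. Ampicillin was the standard, with a DMSO solvent control.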

[8] = system: Bacillus cereus; assay: Antimicrobial activity against Bacillus cereus 702 Roma after 18 hrs by agar-well diffusion assay; outline: as §1
[9] = system: Candida tropicalis; assay: Antimicrobial activity against Candida tropicalis ATCC 13803 at 5 ug after 18 hrs by agar-well diffusion assay
Outline: (§4)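 Yeasts were suspended in Mueller Hinton broth at about 10⁶ cfu/mL and flood-inoculated onto Sabouraud dextrose agar, then dried. Samples in DMSO went into 5-mm wells. Plates were incubated 18 h at 35 °C and inhibition zones were measured. Fluconazole was the standard, with a DMSO solvent control.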

[10] = system: Candida albicans; assay: Antimicrobial activity against Candida albicans ATCC 60193 at 5 ug after 18 hrs by agar-well diffusion assay; outline: as §4
[11] = system: Yersinia pseudotuberculosis; assay: Antimicrobial activity against Yersinia pseudotuberculosis ATCC 911 at 10 ug after 18 hrs by agar-well diffusion assay; details: ATCC 911, 18 h, read-out: IZ; outline: as §3
[12] = system: Pseudomonas aeruginosa; assay: Antimicrobial activity against Pseudomonas aeruginosa ATCC 27853 at 10 ug after 18 hrs by agar-well diffusion assay; details: ATCC 27853, 18 h, read-out: IZ; outline: as §1
[13] = system: Bacillus cereus; assay: Antimicrobial activity against Bacillus cereus 702 Roma at 10 ug after 18 hrs by agar-well diffusion assay; details: read-out: IZ; outline: as §1
[14] = system: Enterococcus faecalis; assay: Antimicrobial activity against Enterococcus faecalis ATCC 29212 at 10 ug after 18 hrs by agar-well diffusion assay; details: ATCC 29212, 18 h, read-out: IZ; outline: as §1
[15] = system: Escherichia coli; assay: Antimicrobial activity against Escherichia […] at 10 ug after 18 hrs by agar-well diffusion assay; details: read-out: IZ; outline: as §3
[16] = system: Staphylococcus aureus; assay: Antimicrobial activity against Staphylococcus aureus ATCC […] at 10 ug after 18 hrs by agar-well diffusion assay; details: ATCC 25923, 18 h, read-out: IZ; outline: as §1

Structure (SMILES) | inhibition zone (IZ) [1] | inhibition zone (IZ) [2] | inhibition zone (IZ) [3] | inhibition zone (IZ) [4] | inhibition zone (IZ) ([5]; ATCC 25923) | inhibition zone (IZ) [6] | inhibition zone (IZ) [7] | inhibition zone (IZ) [8] | inhibition zone (IZ) [5] [mm] | zone of inhibition at 5 µg/disc ([9]; ATCC 13803, 18 h, read-out: IZ) [mm] | zone of inhibition at 5 µg/disc ([10]; ATCC 60193, 18 h, read-out: IZ) [mm] | zone of inhibition at 10 µg/disc [11] [mm] | inhibition zone (IZ) [9] | zone of inhibition at 10 µg/disc [12] [mm] | zone of inhibition at 10 µg/disc [13] [mm] | zone of inhibition at 10 µg/disc [14] [mm] | zone of inhibition at 10 µg/disc [15] [mm] | inhibition zone (IZ) [10] | zone of inhibition at 10 µg/disc [16] [mm]
Cc1ccc(-c2nn(Cc3nn(CN4CCN(C)CC4)c(=S)n3-c3ccc(F)cc3)c(=O)n2/N=C/c2ccc(F)cc2)cc1 | inactive | inactive | inactive | inactive | inactive | inactive | inactive | 8 mm |  |  |  |  |  |  |  |  |  |  | 
Cc1ccc(-c2nn(Cc3nn(CN4CCN(C)CC4)c(=S)n3-c3ccccc3)c(=O)n2N)cc1 | inactive | inactive | inactive | inactive | inactive | inactive | inactive | inactive |  |  |  |  |  |  |  |  |  |  | 
COc1ccc(-n2c(S)nnc2Cn2nc(-c3ccc(C)cc3)n(N)c2=O)cc1 | 28 mm | 30 mm | inactive | 25 mm |  | inactive | 22 mm | 25 mm | 30 |  |  |  |  |  |  |  |  |  | 
CCSc1nnc(Cn2nc(-c3ccc(C)cc3)n(N)c2=O)n1-c1ccc(F)cc1 | inactive | inactive | 6 mm | inactive |  | 6 mm | inactive | 9 mm | 8 |  |  |  |  |  |  |  |  |  | 
Cc1ccc(-c2nn(Cc3nnc(N(C)c4ccccc4)s3)c(=O)n2N)cc1 | inactive | inactive | inactive | inactive | inactive | 6 mm | inactive | 7 mm |  |  |  |  |  |  |  |  |  |  | 
Cc1ccc(-c2nn(Cc3nnc(Nc4ccccc4)s3)c(=O)n2N)cc1 | inactive | inactive | inactive | inactive | inactive | inactive | inactive | inactive |  |  |  |  |  |  |  |  |  |  | 
Cc1ccc(-c2nn(Cc3nnc(S)n3-c3ccccc3)c(=O)n2N)cc1 | 25 mm | 30 mm | inactive | 20 mm |  | inactive | 22 mm | 20 mm | 24 |  |  |  |  |  |  |  |  |  | 
Cc1ccc(-c2nn(CC(=O)NNC(=S)Nc3ccc(F)cc3)c(=O)n2N)cc1 | 34 mm | 35 mm | inactive | 30 mm |  | inactive | 28 mm | 22 mm | 30 |  |  |  |  |  |  |  |  |  | 
CSc1nnc(Cn2nc(-c3ccc(C)cc3)n(N)c2=O)n1-c1ccccc1 | inactive | inactive | inactive | inactive | inactive | inactive | inactive | inactive |  |  |  |  |  |  |  |  |  |  | 
COc1ccc(/C=N/n2c(-c3ccc(C)cc3)nn(Cc3nnc(S)n3-c3ccc(F)cc3)c2=O)cc1 | 30 mm | 35 mm | inactive | 24 mm |  | inactive | 30 mm | 22 mm | 26 |  |  |  |  |  |  |  |  |  | 
Cc1ccc(-c2nn(Cc3nnc(S)n3-c3ccc(F)cc3)c(=O)n2/N=C/c2ccc(F)cc2)cc1 | 25 mm | 30 mm | inactive | 20 mm |  | inactive | 22 mm | 20 mm | 24 |  |  |  |  |  |  |  |  |  | 
COc1ccc(NC(=S)NNC(=O)Cn2nc(-c3ccc(C)cc3)n(N)c2=O)cc1 | 24 mm | 35 mm | inactive | 28 mm |  | inactive | 25 mm | 22 mm | 28 |  |  |  |  |  |  |  |  |  | 
COc1ccc(Nc2nnc(Cn3nc(-c4ccc(C)cc4)n(N)c3=O)s2)cc1 | 30 mm | >30 mm | inactive | 20 mm |  | inactive | 22 mm | 23 mm | 28 |  |  |  |  |  |  |  |  |  | 
COc1ccc(-n2c(Cn3nc(-c4ccc(C)cc4)n(N)c3=O)nnc2SC)cc1 | inactive | inactive | inactive | inactive | inactive | inactive | inactive | inactive |  |  |  |  |  |  |  |  |  |  | 
OC(Cn1cncn1)(Cn1cncn1)c1ccc(F)cc1F [FLUCONAZOLE] |  |  |  |  |  |  |  |  |  | 25 | 25 |  |  |  |  |  |  |  | 
Cc1ccc(-c2nn(Cc3nnc(S)n3-c3ccc(F)cc3)c(=O)n2N)cc1 | 30 mm | 35 mm | inactive | 30 mm |  | inactive | 26 mm | 25 mm | 26 |  |  |  |  |  |  |  |  |  | 
Cc1ccc(-c2nn(CC(=O)NNC(=S)Nc3ccccc3)c(=O)n2N)cc1 | inactive | inactive | inactive | inactive |  | inactive | inactive | inactive | 6 |  |  |  |  |  |  |  |  |  | 
Cc1ccc(-c2nn(Cc3nn(CNCCN4CCOCC4)c(=S)n3-c3ccccc3)c(=O)n2N)cc1 | inactive | inactive | inactive | inactive | inactive | inactive | inactive | inactive |  |  |  |  |  |  |  |  |  |  | 
Cc1ccc(-c2nn(Cc3nnc(S)n3-c3ccccc3)c(=O)n2/N=C/c2ccc(F)cc2)cc1 | 25 mm | 30 mm | inactive | 20 mm |  | inactive | 25 mm | 20 mm | 28 |  |  |  |  |  |  |  |  |  | 
CC1(C)S[C@@H]2[C@H](NC(=O)[C@H](N)c3ccccc3)C(=O)N2[C@H]1C(=O)O [AMPICILLIN] |  |  |  |  |  |  |  |  |  |  |  | 18 | inactive | 18 | 15 | 10 | 10 | inactive | 35
Cc1ccc(-c2nn(Cc3nnc(Nc4ccc(F)cc4)s3)c(=O)n2N)cc1 | inactive | inactive | inactive | inactive | inactive | inactive | inactive | inactive |  |  |  |  |  |  |  |  |  |  | 
